The source made the active and inactive calls. The calls are words filed in the database; no cut-off is given here.
Tests used:
SK-MEL-28 [1] = test: Increase in superoxide level in human SK-MEL-28 cells at 100 uM maintained in Locke's solution after 24 hrs by DHE-based fluorescence assay in absence of GF and glucose; format: functional, cell-based
Method in brief: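 SK-MEL-28 cells held 24 h in Locke's balanced saline without glucose or serum, with or without 100 µM compound; antimycin was the positive control. Cells were PBS-washed and labelled at 37 °C with DHE (10 µmol/L, 1% DMSO) in Locke's containing 5 mmol/L pyruvate for 40 min. They were then iced, trypsinized and read by FACS as MFI of 10,000 cells, autofluorescence-corrected; 3–4 separate experiments.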

SK-MEL-28 [2] = test: Effect on ATP level in human SK-MEL-28 cells maintained in medium containing GF and glucose at 100 uM after 24 hrs by luciferase-based assay; format: functional, cell-based
Method in brief: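 SK-MEL-28 cells in DMEM with 10% FBS, grown 24 h in 96-well plates in regular medium (growth factors, glucose), with or without compound at 100 µM. Antimycin served as positive control. Cellular ATP was released with a somatic cell releasing reagent and read by luciferase/luciferin bioluminescence. Mean ± S.E.M. of 10–14 replicates from 3 separate experiments.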

[3] = molecular target: T1, NAD-dependent protein deacetylase sirtuin-2 (Homo sapiens) (UniProt Q8IXJ6); test: Inhibition of human SIRT2 assessed as enzyme activity using Fluor-de-Lys as substrate at 100 uM by fluorometry
T1 sequence (whole entry): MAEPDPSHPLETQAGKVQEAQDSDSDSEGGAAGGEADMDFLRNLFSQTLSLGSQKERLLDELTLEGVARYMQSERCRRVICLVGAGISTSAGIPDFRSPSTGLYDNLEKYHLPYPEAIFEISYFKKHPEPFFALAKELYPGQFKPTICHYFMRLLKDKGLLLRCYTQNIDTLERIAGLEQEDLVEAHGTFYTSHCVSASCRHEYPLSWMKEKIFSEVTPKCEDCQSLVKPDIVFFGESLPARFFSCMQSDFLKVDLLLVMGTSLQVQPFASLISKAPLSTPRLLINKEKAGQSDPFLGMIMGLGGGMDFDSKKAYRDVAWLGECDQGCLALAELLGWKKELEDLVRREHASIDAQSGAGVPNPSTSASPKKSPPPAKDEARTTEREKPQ
Method in brief: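 Commercial Fluor-de-Lys kit, substrate human p53 379–382 peptide (Arg-His-Lys-Lys(Ac)). Human Sirt1 or Sirt2 was incubated with substrate, NAD+ and compound at 1 mM, also tested at 100 µM. Fluorescence scales with Lys382 deacetylation. Activity is expressed relative to control, mean ± S.E.M. of 3–4 replicates.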

SK-MEL-28 [4] = test: Reduction in ATP level in human SK-MEL-28 cells at 100 uM maintained in Locke's solution after 24 hrs by luciferase-based assay in absence of GF and glucose; format: functional, cell-based
Method in brief: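 SK-MEL-28 cells were grown 24 h in Locke's saline lacking glucose and serum, with or without 100 µM compound; antimycin was the positive control. Cellular ATP was released with a somatic-cell releasing reagent, then luciferase/luciferin assay mix was added and bioluminescence read. Mean ± S.E.M. of 10–14 replicates from 3 separate experiments.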

HCT-15 = test: Growth inhibition of human HCT15 cells assessed as cell growth at 10 uM after 48 hrs by MTT assay; values are per cent of control; conditions: HCT-15, 48 h
NCI-H460 = test: Growth inhibition of human NCI-H460 cells assessed as cell growth at 10 uM after 48 hrs by MTT assay; values are per cent of control; conditions: NCI-H460, 48 h
A549 = test: Growth of human A549/ATCC cells assessed as cell growth at 10 uM after 48 hrs by MTT assay; conditions: A549, 48 h
UACC-257 = test: Growth inhibition of human UACC257 cells assessed as cell growth at 10 uM after 48 hrs by MTT assay; values are per cent of control; conditions: UACC-257, 48 h
SK-OV-3 = test: Growth inhibition of human SKOV3 cells assessed as cell growth at 10 uM after 48 hrs by MTT assay; values are per cent of control; conditions: SK-OV-3, 48 h
UACC-62 = test: Growth inhibition of human UACC62 cells assessed as cell growth at 10 uM after 48 hrs by MTT assay; values are per cent of control; conditions: UACC-62, 48 h
NCI-H23 = test: Growth inhibition of human NCI-H23 cells assessed as cell growth at 10 uM after 48 hrs by MTT assay; values are per cent of control; conditions: NCI-H23, 48 h
COLO 205 = test: Growth inhibition of human COLO205 cells assessed as cell growth at 10 uM after 48 hrs by MTT assay; values are per cent of control; conditions: COLO 205, 48 h
NCI-H522 = test: Growth inhibition of human NCI-H522 cells assessed as cell growth at 10 uM after 48 hrs by MTT assay; values are per cent of control; conditions: NCI-H522, 48 h
Malme-3M = test: Growth inhibition of human MALME-3M cells assessed as cell growth at 10 uM after 48 hrs by MTT assay; values are per cent of control

c1cncc(-c2cnn[nH]2)c1
Activity (SK-MEL-28 [1]): Active | Activity (SK-MEL-28 [2]): inactive | inhibition [3]: inactive | Activity (SK-MEL-28 [4]): Active | growth, % of control at 10 µM (HCT-15): 69.2% | growth, % of control at 10 µM (NCI-H460): 115% | growth, % of control at 10 µM (A549): 101% | growth, % of control at 10 µM (UACC-257): 90.3% | growth, % of control at 10 µM (SK-OV-3): 48% | growth, % of control at 10 µM (UACC-62): 90.7% | growth, % of control at 10 µM (NCI-H23): 89.6% | growth, % of control at 10 µM (COLO 205): 23.8% | growth, % of control at 10 µM (NCI-H522): 101% | growth, % of control at 10 µM (Malme-3M): 99%

Reference: ChEMBL document CHEMBL2062496, “Identification of a sirtuin 3 inhibitor that displays selectivity over sirtuin 1 and 2” (Eur J Med Chem, 2012)
